This is an account of results in ChEMBL document CHEMBL4715795, “Urolinin: The First Linear Peptidic Urotensin-II Receptor Agonist” (J Med Chem, 2016).

The source made the active and inactive calls. The rule behind the calls is not given here. Numbered stars: 1 amine (or outer) side, 2 acyl side, 3 side chain; on linkers, the order of the positions; unused ones are H or OH. Bridge positions count the residues as written; N and C are the ends. Square brackets hold non-standard residues; d marks the D form. Peptide text beside a SMILES is read from it. ξ: configuration not given here. Tyr(3-NO2) = N[C@@H](Cc1ccc(O)c([N+](=O)[O-])c1)C(=O)O; X1 = O=C([C@H](Cc1ccc(O)c(S(=O)(=O)O)c1)N[*:1])[*:2]; 2Nal = N[C@@H](Cc1ccc2ccccc2c1)C(=O)O; ξ2Nal = NC(Cc1ccc2ccccc2c1)C(=O)O

In series [1] the target is T1, Urotensin-2 receptor (Homo sapiens, UniProt Q9UKP6).
T1 sequence (Q9UKP6 whole entry): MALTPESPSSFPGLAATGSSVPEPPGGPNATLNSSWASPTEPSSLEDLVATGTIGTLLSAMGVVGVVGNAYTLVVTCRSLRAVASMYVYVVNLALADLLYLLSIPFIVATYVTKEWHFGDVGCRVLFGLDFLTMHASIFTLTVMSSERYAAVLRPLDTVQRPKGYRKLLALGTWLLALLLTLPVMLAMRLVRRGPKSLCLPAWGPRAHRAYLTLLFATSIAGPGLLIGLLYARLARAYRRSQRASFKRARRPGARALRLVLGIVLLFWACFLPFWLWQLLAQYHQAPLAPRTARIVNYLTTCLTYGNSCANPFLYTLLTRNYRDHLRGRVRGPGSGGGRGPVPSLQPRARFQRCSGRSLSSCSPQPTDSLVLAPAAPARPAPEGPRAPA
The series can be described thus: Agonist activity at human U-IIR expressed in HEK293-A cells by Fluo4-AM dye based intracellular calcium mobilization assay. In kind it is functional, cell-based.

The nature of series [2]: Half life in 25% human serum by RP-HPLC analysis. Format: ADME, cell-free. Summed up: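 Peptide at 50 μg/mL final in RPMI with 25% (v/v) human serum, pre-equilibrated at 37 °C. Samples taken at set times into 6% TCA, iced 15 min, spun at 18000g. Supernatant run on C18 RP-HPLC, 25–80% acetonitrile gradient over 15 min at 30 °C, absorbance at 214 and 280 nm.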
Series [3] deals with T1, Urotensin-2 receptor. The series can be described thus: Displacement of [125I-Tyr9]-U-II from human U-IIR expressed in HEK293-A cells incubated for 30 mins by gamma counting based competition radioligand binding assay. Format: cell-based.
For series [4], the target named is Somatostatin receptor type 1 (Homo sapiens, UniProt P30872). Put plainly: Displacement of [125I-Tyr11]-SS14 from human SSTR1 expressed in HEK293-A cells incubated for 30 mins by gamma counting based competition radioligand binding assay. Format: cell-based. The method in brief: (§1)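 Competition binding on HEK293A cells overexpressing the given human SSTR subtype, seeded overnight. Binding buffer: 50 mM Tris-HCl pH 7.4, 5 mM MgCl2, 1 mM CaCl, 0.5% BSA, protease inhibitors. 100000 cpm [125I-Tyr11]-SS14 (chloramine-T iodinated, HPLC-purified) with varying competitor, 30 min at 37 °C. Cells washed four times in cold buffer, lysed in 1 N NaOH, gamma counted. Mean ± SD, three experiments in duplicate.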

Series [5] has as its target Somatostatin receptor type 2 (Homo sapiens, UniProt P30874). Put plainly: Displacement of [125I-Tyr11]-SS14 from human SSTR2 expressed in HEK293-A cells incubated for 30 mins by gamma counting based competition radioligand binding assay. In kind it is cell-based. The method in brief:
as §1

In series [6] the target is Somatostatin receptor type 3 (Homo sapiens, UniProt P32745). Put plainly: Displacement of [125I-Tyr11]-SS14 from human SSTR3 expressed in HEK293-A cells incubated for 30 mins by gamma counting based competition radioligand binding assay. Format: cell-based. Summed up:
as §1

For series [7], the target named is Somatostatin receptor type 5 (Homo sapiens, UniProt P35346). Put plainly: Displacement of [125I-Tyr11]-SS14 from human SSTR5 expressed in HEK293-A cells incubated for 30 mins by gamma counting based competition radioligand binding assay. Format: cell-based. Summed up:
as §1

Series [8] relates to VSMC. The series can be described thus: Agonist activity at U-IIR in pig aorta VSMC assessed as increase of ERK1/2 phosphorylation at 500 nM incubated for 15 mins by Western blot analysis relative to control. The conditions noted are these: Sus scrofa, filed as agonist. The method in brief: (§2)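 Primary smooth muscle cells from aortas of 4–6-month-old domestic pigs, grown from minced-tissue explants and used at passages 5–10. Cells were grown to 80% confluence, then exposed to peptide at 5 or 500 nM in 0.1% FCS/DMEM for 15 min. Lysates were taken in Tris/SDS buffer and probed on Western blot for phospho-ERK1/2 (Thr202/Tyr204). Signal was normalized to total ERK1/2 and to the untreated control. n = 2–4 independent experiments, each with 3–6 replicates.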

Series [9] relates to VSMC. The series can be described thus: Agonist activity at U-IIR in pig aorta VSMC assessed as increase of ERK1/2 phosphorylation at 5 nM incubated for 15 mins by Western blot analysis relative to control. Particulars: Sus scrofa. The method in brief:
as §2

Series [10] has as its system VSMC. The series can be described thus: Agonist activity at U-IIR in pig aorta VSMC assessed as increase of ERK1/2 phosphorylation incubated for 15 mins by Western blot analysis relative to control. Particulars: Sus scrofa, filed as agonist. Summed up: as §2
Series [11] addresses T2, Urotensin-2 receptor (Homo sapiens) (UniProt Q9UKP6).
T2 sequence (whole entry): T1 sequence (Q9UKP6 whole entry)
Put plainly: Agonist activity at human U-IIR expressed in HEK293-A cells at 500 nM by Fluo4-AM dye based intracellular calcium mobilization assay relative to control. Format: functional, cell-based. Particulars: filed as agonist.

For series [12], the target named is T2, Urotensin-2 receptor (Homo sapiens). Put plainly: Agonist activity at human U-IIR expressed in HEK293-A cells at 500 nM by Fluo4-AM dye based intracellular calcium mobilization assay relative to control. Particulars: filed as agonist, dose nM 500.

Chain of Somatostatin receptor type 2 (P30874 whole entry): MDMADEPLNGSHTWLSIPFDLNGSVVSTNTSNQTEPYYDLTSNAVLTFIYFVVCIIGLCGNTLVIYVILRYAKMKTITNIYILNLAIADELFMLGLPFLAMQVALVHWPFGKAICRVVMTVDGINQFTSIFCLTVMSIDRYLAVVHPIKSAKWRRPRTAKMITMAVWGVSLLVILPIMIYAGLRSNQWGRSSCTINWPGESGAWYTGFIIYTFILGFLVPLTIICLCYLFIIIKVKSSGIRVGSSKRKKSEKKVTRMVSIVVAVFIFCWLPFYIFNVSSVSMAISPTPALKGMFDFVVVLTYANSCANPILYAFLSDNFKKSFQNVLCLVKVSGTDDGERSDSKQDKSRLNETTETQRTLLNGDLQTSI
Chain of Somatostatin receptor type 3 (P32745 whole entry): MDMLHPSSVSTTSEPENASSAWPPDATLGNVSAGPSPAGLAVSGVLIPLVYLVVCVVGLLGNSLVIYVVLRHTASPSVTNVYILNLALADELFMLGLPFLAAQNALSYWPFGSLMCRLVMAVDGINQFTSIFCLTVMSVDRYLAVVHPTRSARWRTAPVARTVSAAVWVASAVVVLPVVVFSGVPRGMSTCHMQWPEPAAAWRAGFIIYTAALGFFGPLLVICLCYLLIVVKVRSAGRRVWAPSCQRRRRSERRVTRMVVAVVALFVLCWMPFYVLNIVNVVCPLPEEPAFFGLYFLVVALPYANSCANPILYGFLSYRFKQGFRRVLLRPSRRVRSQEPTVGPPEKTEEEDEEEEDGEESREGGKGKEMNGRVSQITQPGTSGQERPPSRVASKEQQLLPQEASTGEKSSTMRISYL
Chain of Somatostatin receptor type 5 (P35346 whole entry): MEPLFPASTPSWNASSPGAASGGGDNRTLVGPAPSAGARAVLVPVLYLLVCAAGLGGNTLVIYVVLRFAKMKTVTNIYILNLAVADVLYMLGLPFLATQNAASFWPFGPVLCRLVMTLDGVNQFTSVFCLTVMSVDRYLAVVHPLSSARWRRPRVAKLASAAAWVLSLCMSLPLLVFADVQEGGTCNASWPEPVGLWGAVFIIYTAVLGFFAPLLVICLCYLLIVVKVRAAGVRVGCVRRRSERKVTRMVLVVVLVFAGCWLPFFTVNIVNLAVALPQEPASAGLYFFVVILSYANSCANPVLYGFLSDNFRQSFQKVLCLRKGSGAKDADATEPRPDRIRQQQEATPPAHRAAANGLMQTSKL
Chain of Somatostatin receptor type 1 (P30872 whole entry): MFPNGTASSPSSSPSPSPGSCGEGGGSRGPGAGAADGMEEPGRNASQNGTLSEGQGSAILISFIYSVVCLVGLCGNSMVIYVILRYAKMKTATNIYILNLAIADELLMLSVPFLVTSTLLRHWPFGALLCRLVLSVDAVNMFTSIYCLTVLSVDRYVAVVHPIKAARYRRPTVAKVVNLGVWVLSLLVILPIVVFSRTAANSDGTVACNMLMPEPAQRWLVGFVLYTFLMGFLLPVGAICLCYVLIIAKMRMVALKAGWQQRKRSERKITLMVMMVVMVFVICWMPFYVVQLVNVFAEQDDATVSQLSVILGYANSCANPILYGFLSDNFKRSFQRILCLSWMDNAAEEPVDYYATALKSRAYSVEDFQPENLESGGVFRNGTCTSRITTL

Turning to `CC(C)[C@H](NC(=O)[C@@H]1CSSC[C@H](NC(=O)[C@H](CC(=O)O)NC(=O)[C@@H]2CCCN2C(=O)[C@@H](NC(=O)[C@@H](N)CCC(=O)O)[C@@H](C)O)C(=O)N[C@@H](Cc2ccccc2)C(=O)N[C@@H](Cc2c[nH]c3ccccc23)C(=O)N[C@@H](CCCCN)C(=O)N[C@@H](Cc2ccc(O)cc2)C(=O)N1)C(N)=O`, the EC50 at Urotensin-2 receptor [1] was 1.46 nM. In series [2], this compound had a half-life of 209 min. The IC50 at Urotensin-2 receptor [3] was 2 nM; in series [4] it was 10500 nM; in [5], 2980 nM; in [6] it was 8640 nM; in series [7] it was 7600 nM.

On to `CC[C@H](NC(=O)[C@H](Cc1ccc(O)c([N+](=O)[O-])c1)NC(=O)[C@H](CCCCN)NC(=O)[C@H](Cc1c[nH]c2ccccc12)NC(=O)[C@H](Cc1c[nH]c2ccccc12)NC(=O)[C@H](N)CC(N)=O)C(N)=O`, for which, on Urotensin-2 receptor [1], the EC50 worked out at 4.75 nM. Besides, the half-life in [2] was determined as 1320 min. In addition, the IC50 on Urotensin-2 receptor [3] was found to be 600 nM; in series [4], 6720 nM; in series [5], 37500 nM; in series [6], 6070 nM; in [7] it was 28400 nM.

On to `CCC(NC(=O)[C@H](Cc1ccc(O)cc1)NC(=O)[C@H](CCCCN)NC(=O)[C@H](Cc1c[nH]c2ccccc12)NC(=O)[C@H](Cc1c[nH]c2ccccc12)NC(=O)[C@H](N)CC(N)=O)C(N)=O` (some centres undefined), for which the EC50 on Urotensin-2 receptor [1] was found to be 23 nM. The compound also gave a half-life in series [2] of 3120 min. The compound further showed an IC50 at Urotensin-2 receptor [3] of 4830 nM. In the series on VSMC [8], the fold change (FC) was determined as 1.9. Moreover, the result with VSMC [9] was inactive. Also, the Activity entry in the series on VSMC [10] was “Dose-dependent effect”.

`CC(C)[C@H](NC(=O)[C@@H]1CSSC[C@H](NC(=O)[C@H](CC(=O)O)NC(=O)[C@@H]2CCCN2C(=O)[C@@H](NC(=O)[C@@H](N)CCC(=O)O)[C@@H](C)O)C(=O)N[C@@H](Cc2ccccc2)C(=O)N[C@@H](Cc2c[nH]c3ccccc23)C(=O)N[C@@H](CCCCN)C(=O)N[C@@H](Cc2ccc(O)cc2)C(=O)N1)C(=O)O`: the fold change (FC) in the series on VSMC [8] is 2.4. In the series on VSMC [9], the result was inactive. Besides, the Activity result in the series on VSMC [10] is “Dose-dependent effect”.

On to `CC(=O)N[C@@H](Cc1ccccc1)C(=O)N[C@@H](Cc1c[nH]c2ccccc12)C(=O)N[C@@H](CCCCN)C(=O)N[C@@H](Cc1ccc(O)cc1)C(N)=O` (Ac-FWKY-NH2), for which the %max in [11] and in series [12] was 57% each time.

In the case of `CC(C)[C@H](NC(=O)[C@@H]1CSSC[C@H](NC(=O)[C@@H](N)CC(=O)O)C(=O)N[C@@H](Cc2ccccc2)C(=O)N[C@@H](Cc2c[nH]c3ccccc23)C(=O)N[C@@H](CCCCN)C(=O)N[C@@H](Cc2ccc(O)cc2)C(=O)N1)C(N)=O` (H-DCFWKYCV-NH2; disulfide 2-7), the EC50 on Urotensin-2 receptor [1] was 0.45 nM. Also, the half-life in series [2] was 372 min. On Urotensin-2 receptor [3], this compound registered an IC50 of 0.9 nM.

In the case of `COc1ccc(C[C@H](NC(=O)[C@H](CCCCN)NC(=O)[C@H](Cc2c[nH]c3ccccc23)NC(=O)[C@H](Cc2c[nH]c3ccccc23)NC(=O)[C@@H](N)CC(N)=O)C(=O)N[C@@H](CS)C(N)=O)cc1` (H-NWWKY(Me)C-NH2), on Urotensin-2 receptor [1], the EC50 amounted to 10.2 nM. Further, in series [2], the half-life came to 15 min. Also, the IC50 on Urotensin-2 receptor [3] was 890 nM.

For the compound `NCCCC[C@H](NC(=O)[C@H](Cc1c[nH]c2ccccc12)NC(=O)[C@H](Cc1c[nH]c2ccccc12)NC(=O)[C@@H](N)CC(N)=O)C(=O)N[C@@H](Cc1ccc(O)c([N+](=O)[O-])c1)C(=O)N[C@@H](CS)C(N)=O` (H-NWWK[Tyr(3-NO2)]C-NH2), at Urotensin-2 receptor [1], the EC50 amounted to 15.7 nM. In addition, in series [2], the half-life is 23 min. For the same compound, the IC50 at Urotensin-2 receptor [3] was 163 nM.

As for `NCCCC[C@H](NC(=O)[C@H](Cc1c[nH]c2ccccc12)NC(=O)[C@H](Cc1c[nH]c2ccccc12)NC(=O)[C@@H](N)CC(N)=O)C(=O)N[C@@H](Cc1ccc(O)c(S(=O)(=O)O)c1)C(=O)N[C@@H](CS)C(N)=O` (H-NWWK[X1]C-NH2), on Urotensin-2 receptor [1], the EC50 stood at 330 nM. For the same compound, the half-life in [2] is 11 min. The compound also yielded an IC50 on Urotensin-2 receptor [3] of more than 10000 nM.

Consider `NCCCC[C@H](NC(=O)[C@H](Cc1c[nH]c2ccccc12)NC(=O)[C@H](Cc1ccc2ccccc2c1)NC(=O)[C@@H](N)CC(N)=O)C(=O)N[C@@H](Cc1ccc(O)c([N+](=O)[O-])c1)C(=O)N[C@@H](CS)C(N)=O` (H-N[2Nal]WK[Tyr(3-NO2)]C-NH2), for which, at Urotensin-2 receptor [1], the EC50 was 8.13 nM. In series [2], this compound had a half-life of 37 min. This compound returned an IC50 at Urotensin-2 receptor [3] of 430 nM.

`NCCCC[C@H](NC(=O)[C@H](Cc1c[nH]c2ccccc12)NC(=O)C(Cc1ccc2ccccc2c1)NC(=O)[C@@H](N)CC(N)=O)C(=O)N[C@@H](Cc1ccc(O)cc1)C(=O)N[C@@H](CS)C(N)=O` (some centres undefined) (H-N[ξ2Nal]WKYC-NH2): the EC50 on Urotensin-2 receptor [1] is 74.9 nM. The compound further showed a half-life in series [2] of 17 min. Besides, the 50% inhibitory concentration (IC50) on Urotensin-2 receptor [3] is 3060 nM.

As to H-DVFWKYCV-NH2, the EC50 on Urotensin-2 receptor [1] was found to be 32.6 nM. Besides, the half-life in [2] came to 19 min. Also, the IC50 on Urotensin-2 receptor [3] came to 300 nM.

As for H-NWWKYC-NH2, the EC50 on Urotensin-2 receptor [1] amounted to 10 nM. The compound also showed a half-life in series [2] of 19 min. The compound also registered an IC50 on Urotensin-2 receptor [3] of 1550 nM.
